Key:
MCF7 = experiment: Cytotoxicity against human MCF7 cells assessed as inhibition of cell growth after 72 hrs by MTT assay; assay type: functional, cell-based; conditions: MCF7, 72 h
Summary of the method: (§1)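 Cells kept in RPMI 1640 plus 10% FBS at 37 °C in humidified 5% CO2. Seeded for 24 h, then exposed to a range of compound concentrations for 72 h. MTT (5 mg/mL solution) added, followed by 4 h incubation. Medium removed and formazan dissolved in DMSO; absorbance at 570 nm. IC50 taken from dose-response curves, reported as mean ± SD.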

[1] = Cytotoxicity against rat PC12 cells assessed as inhibition of cell growth after 72 hrs by MTT assay; assay type: functional, cell-based; conditions: PC-12, 72 h; summary of the method: as §1

Row | Structure (SMILES) | IC50 (MCF7) | IC50 [1]
1 | C/C=C1\CN[C@H]2C[C@@]3(C(=O)N(OC)c4ccccc43)[C@H]3C[C@@H]1[C@@H]2CO3 | > 50 µM | > 50 µM
2 | C/C=C1\CN(C(=O)N2C/C(=C\C)[C@@H]3C[C@H]4OC[C@@H]3[C@@H]2C[C@@]42C(=O)N(OC)c3cc(OC)ccc32)[C@H]2C[C@@]3(C(=O)N(OC)c4ccccc43)[C@H]3C[C@@H]1[C@@H]2CO3 | > 50 µM | 16.1 µM
3 | C/C=C1\CN[C@H]2C[C@@]3(C(=O)N(OC)c4cc(OC)ccc43)[C@H]3C[C@@H]1[C@@H]2CO3 | > 50 µM | > 50 µM
4 | C/C=C1\CN2C(=O)[C@]3(c4ccc(OC)cc4NOC)C[C@H]2[C@H]2CO[C@@H]3C[C@@H]12 | > 50 µM | > 50 µM
5 | C/C=C1\CN2C(=O)[C@]3(c4ccc(OC)cc4/N=N/c4cc(OC)ccc4[C@@]45C[C@H]6[C@H]7CO[C@@H]4C[C@H]7/C(=C/C)CN6C5=O)C[C@H]2[C@H]2CO[C@@H]3C[C@@H]12 | 38.4 µM | > 50 µM
6 | C/C=C1\CN(C=O)[C@H]2C[C@@]3(C(=O)N(OC)c4cc(OC)ccc43)[C@H]3C[C@@H]1[C@@H]2CO3 | > 50 µM | > 50 µM
7 | C/C=C1\CN2C(=O)[C@]3(c4ccc(OC)cc4N)C[C@H]2[C@H]2CO[C@@H]3C[C@@H]12 | > 50 µM | > 50 µM

Reference: ChEMBL document CHEMBL3596176, “Geleganidines A-C, Unusual Monoterpenoid Indole Alkaloids from Gelsemium elegans” (J Nat Prod, 2015)
